Results on 4 molecules are retold here after PMC3359464 (Medicinal Chemistry Research, 2011).

Residues, ends and D or L forms follow the SMILES beside them.

The subject of one series is DPP IV. Put plainly: Degradation rates of EMs by purified DPP IV with and without inhibitors. Type of series: biochemical. Summed up: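 Commercial purified DPP IV at 0.002 mg protein/ml incubated with endomorphin and test compound (1 mM solutions in 50 mM Tris–HCl, pH 7.4) at 37°C for 0, 7.5, 15, 22.5 and 30 min. Stopped on ice with 1 M HCl, centrifuged, RP-HPLC on C18 (0.1% TFA/acetonitrile gradient). k from linear regression of ln(A/A0) versus time; % inhibition from k with and without inhibitor. Three experiments in duplicate; mean ± SEM.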

Series [1] addresses T1, APM (Sus scrofa, UniProt P15145).
T1 sequence (P15145 2-963): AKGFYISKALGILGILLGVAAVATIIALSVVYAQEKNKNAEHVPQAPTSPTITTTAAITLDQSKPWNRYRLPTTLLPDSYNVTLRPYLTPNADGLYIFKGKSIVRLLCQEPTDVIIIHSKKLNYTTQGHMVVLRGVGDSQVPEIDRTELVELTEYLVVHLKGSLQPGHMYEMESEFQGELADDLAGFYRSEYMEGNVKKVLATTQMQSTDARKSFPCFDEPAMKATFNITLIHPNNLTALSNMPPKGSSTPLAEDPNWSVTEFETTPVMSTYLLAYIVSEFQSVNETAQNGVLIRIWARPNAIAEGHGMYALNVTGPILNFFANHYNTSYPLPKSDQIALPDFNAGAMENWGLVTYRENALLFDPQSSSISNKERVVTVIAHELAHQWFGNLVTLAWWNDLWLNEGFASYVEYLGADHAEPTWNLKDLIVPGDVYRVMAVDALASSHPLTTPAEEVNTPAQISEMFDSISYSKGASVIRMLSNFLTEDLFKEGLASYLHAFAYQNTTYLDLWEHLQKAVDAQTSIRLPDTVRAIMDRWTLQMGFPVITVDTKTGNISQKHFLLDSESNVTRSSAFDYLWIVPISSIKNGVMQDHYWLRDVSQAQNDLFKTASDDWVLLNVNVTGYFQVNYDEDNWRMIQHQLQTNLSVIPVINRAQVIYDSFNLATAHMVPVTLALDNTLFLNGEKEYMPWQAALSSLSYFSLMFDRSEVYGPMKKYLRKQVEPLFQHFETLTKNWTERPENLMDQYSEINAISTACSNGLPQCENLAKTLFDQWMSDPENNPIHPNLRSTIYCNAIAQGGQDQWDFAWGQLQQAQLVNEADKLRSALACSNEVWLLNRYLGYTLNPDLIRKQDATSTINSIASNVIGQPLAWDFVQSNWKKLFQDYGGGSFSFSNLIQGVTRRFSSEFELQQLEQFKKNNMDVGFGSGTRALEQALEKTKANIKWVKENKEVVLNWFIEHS
Put plainly: Degradation rates of EMs by purified APM with and without inhibitors. Type of series: biochemical.

For series [2], the target named is T2, APM (Sus scrofa, UniProt P15145, species not given).
T2 sequence (P15145 2-963): T1 sequence (P15145 2-963)
The series is described as above. Type of series: biochemical. Particulars: purified APM (commercially available enzyme), pH 7.4.

Series [3] has as its system rat spinal cord homogenate. Particulars: ref Sugimoto-Watanabe et al., [1999]; cited from earlier work.
Series [4] can be described thus: Blood-brain barrier crossing. Type of series: in vivo. To be noted: preliminary results.
[5] abbreviates: substrate EM-1, 37°C, 0-30 min, Tris-HCl pH 7.4.
The mark [6] stands for this setting: substrate EM-2, 37°C, 0-30 min, Tris-HCl pH 7.4.

Take Ile-Pro-Ile [Diprotin A]: in the series on DPP IV (setting [5]), the “100 × k, degradation rate of EM-1 by DPP IV in the presence of inhibitor” value was determined as 0.13 ± 0.01 min⁻¹. In the series with DPP IV (setting [6]), the “100 × k, degradation rate of EM-2 by DPP IV in the presence of inhibitor” value was 0.18 ± 0.01 min⁻¹.

As a reminder, the half-life is the time in which the quantity being followed falls by half. A low value points to rapid decline. In the case of `NC(=O)[C@H](Cc1ccccc1)NC(=O)[C@H](Cc1c[nH]c2ccccc12)NC(=O)[C@@H]1CCCN1C(=O)[C@@H](N)Cc1ccc(O)cc1` [EM-1, Tyr-Pro-Trp-Phe-NH2], the half-life in the series on DPP IV (purified DPP IV (commercially available enzyme), pH 7.4) came out at 16.7 ± 0.52 min; on APM [2], 19.7 ± 0.5 min. Moreover, the “Resistance to DPP IV relative to EM-2” value in the series on DPP IV (without inhibitor) is given as “about 1.5 times”. For the same molecule, the “100 × k, degradation rate of EM-1 by DPP IV alone” value in the series on DPP IV (without inhibitor, 37°C) was determined as 4.12 ± 0.2 min⁻¹. For the same molecule, on APM [1] (without inhibitor, 37°C), the “100 × k, degradation rate of EM-1 by APM alone” value was 3.51 ± 0.09 min⁻¹.

With `CCCCC[C@H](CC(=O)NO)C(=O)N[C@H](C(=O)N1CCC[C@H]1CO)C(C)C` [Actinonin, actinonin], the “100 × k, degradation rate of EM-1 by APM in the presence of inhibitor” value on APM [1] (setting [5]) was found to be 1.88 ± 0.09 min⁻¹. Further, the “100 × k, degradation rate of EM-2 by APM in the presence of inhibitor” value at APM [1] (setting [6]) stood at 1.50 ± 0.05 min⁻¹. The “Effect on EM-1 degradation in rat spinal cord homogenate” value in series [3] is on record as “significantly blocked EM-1 degradation”.

In the case of `C[C@H](NC(=O)[C@@H]1CCCN1C(=O)[C@@H](N)Cc1ccc(O)cc1)C(N)=O` [EMDB-2, Tyr-Pro-Ala-NH2] (H-Tyr-Pro-Ala-NH2; N-terminus assumed), in series [4], the “Crossing of the blood-brain barrier” value is “do not cross the blood–brain barrier”.
